Bioassay records from PubChem BioAssay.
Hits are enriched below; roughly 6.6% of the tested compounds scored in any of these assays.
H69AR growth 86K: proliferation blockers of H69AR lung cancer cells, primary screen, cell-based, human, 86K library | viability, % at 10 µM | H69AR lung tumor viability, ATP luminescence, 72 h; hits give low values | 85,000 compounds, 6% hits;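 active means viability at or below 40%; inactive means viability above 40%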;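 further: multidrug resistant small cell line overexpressing MRP-1 efflux transporter; 100% = mean luminescence of untreated control wells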
Jurkat tox 60K: cytotoxicity toward Jurkat T cells, primary screen, cytotoxicity control, cell-based, Jurkat E6.1, 60K MLSMR library | Jurkat E6.1 viability, ATP luminescence, 48 h | inhibition, % at 4 µM | 56,000 compounds, 1.2% hits | AID 463, 2006;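 active means inhibition above the mean inhibition of all tested compounds plus 3 SD, cut at about 28% in these data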
HUVEC prolif 384: inhibitors of HUVEC proliferation, primary screen, cell-based, 384-well; 86,000 compounds, 1.1% hits; AID 648, 2007; CellTiter-Glo luminescence, 72 h; hits give low values; viability, % at 10 µM (by protocol);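 active means viability at or below 30%; inactive means viability above 30%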;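 further: 100% = median luminescence of DMSO-only cell control wells on each plate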
Fibroblast inh: antiproliferative effect on LL 47 fibroblasts – human, LL 47 cells, CellTiter-Glo luminescence, primary screen. LL 47 human lung fibroblast viability, ATP luminescence; hits give low values. AID 719, 2007. 85,000 compounds, 1.1% hits. viability, % at 10 µM;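 active means viability at or below 50% in the single dose screen; inactive means viability above 50%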;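 further: compound exposure lasted 72 h before the ATP readout; 100% = median luminescence of untreated cell-only wells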
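Benchmarks: Cell-only wells, no compound | Test system: LL 47 human lung fibroblasts, passage 12 or lower | Input: 1,150 cells/well | Measured by: CellTiter-Glo luminescence measuring cellular ATP | Medium: IMEM, 15% FBS supplement | Schedule: Overnight attachment after seeding, then 72 h compound exposure at 37 °C | Doses: Compound addition at 0.1% DMSO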
* marks the source's active call; other numbers are inactive results; . = not tested or not shown.

SMILES	H69AR growth 86K	Jurkat tox 60K	HUVEC prolif 384	Fibroblast inh
CCn1c(=O)cc(SCC(=O)Nc2ccc(Cl)cc2)c2ccccc21	16.5*	.	81.9	87.3
CCc1cc2cc(C)ccc2nc1SCC(=O)Nc1cc(C)on1	63.5	.	84.6	92.5
N#CC1=C(N)NC(SCc2ccccc2)=C(C#N)C12CCCCC2	10.7*	9.8	26.4*	60.0
CCC(=O)n1nc(-c2ccc(Cl)cc2)nc1NCc1ccccc1	17.0*	.	45.2	51.7
NC(=O)C1CCN(c2nc(-c3ccccc3)nc3c2oc2ccccc23)CC1	.	-0.6	62.3	89.8
CCCCN1C(=O)C(NC(C)=O)c2cc(Br)ccc21 (centres undefined)	24.5*	-1.5	94.8	100.4
O=C(c1cccc(F)c1)N1CCN(C(=O)c2cc3ncc(Br)cn3n2)CC1	79.6	.	96.1	108.2
CC1=C(C(=O)OCC(C)C)C(c2ccc(F)cc2)NC(=O)N1 (centres undefined)	94.9	7.5	96.4	92.6
COc1ccc(N2CCN(c3ncnc4c3[nH]c3ccccc34)CC2)cc1	60.7	.	80.7	84.0
CCN(CC(O)Cn1c2ccccc2c2ccccc21)S(=O)(=O)c1ccc(F)cc1 (centres undefined)	17.9*	.	81.1	95.2
O=C(Nc1nc(-c2ccc3c(c2)OCCO3)cs1)c1ccc(S(=O)(=O)N2CCCCC2)cc1	93.8	72.4*	87.8	94.8
COC(=O)c1cc(COc2ccc3c4c(c(=O)oc3c2)CCC4)c(C)o1	96.2	.	105.0	111.8
COc1ccc(CN2C(=O)C(O)(CC(=O)c3ccc4c(c3)OCO4)c3ccccc32)cc1OC (centres undefined)	27.8*	.	104.7	105.3
Cc1[nH]n(C(C)(C)C)c(=O)c1Sc1ccc(Cl)cc1	100.0	-2.0	100.8	98.0
CCc1c(C)c(C#N)c2nc3ccccc3n2c1NCc1ccco1	35.6*	.	85.0	91.8
COc1ccc(-c2nc3cnccn3c2Nc2ccc3c(c2)OCO3)cc1	24.0*	2.6	78.3	83.9
Nc1c(C(=O)NCC2CCCO2)c2nc3ccccc3nc2n1-c1ccccc1 (centres undefined)	21.2*	-1.8	79.0	74.1
CC(NC(=O)CSc1nc2c(c(C(F)(F)F)n1)CCc1ccccc1-2)c1ccccc1 (centres undefined)	83.6	.	97.5	104.6
Cc1cc(NC(=O)C2CCCC2)nc2c1c(=O)oc1ccccc12	37.0*	.	71.6	108.5
COc1ccccc1/C=C/C1(C(=O)NC2CCCC2)CC(=O)N1c1ccc(F)cc1 (centres undefined)	0.5*	.	34.8	1.9*
CC1=C(C(=O)Nc2ccccc2)C(c2ccc(C)o2)n2c(s/c(=C\c3ccco3)c2=O)=N1 (centres undefined)	3.5*	-5.1	68.9	82.0
COc1ccc(-c2cc(C(=O)Nc3cc(C)nn3-c3ccccc3)no2)cc1	63.9	.	81.3	88.1
COc1cccc(C2CC(c3ccccc3Cl)n3ncnc3N2)c1 (centres undefined)	77.4	0.0	101.2	93.8
Oc1c(CN2CCCCC2)cc(Br)c2cccnc12	.	49.4*	.	.
O=C(Nc1ccc(CN2CCOCC2)cc1)c1ccc(-c2cccc(Cl)c2)o1	31.1*	.	44.8	71.5
SMILES	H69AR growth 86K	Jurkat tox 60K	HUVEC prolif 384	Fibroblast inh
CCOc1ccc(OCC)c(NC(=O)CSc2nc3ccccc3c(=O)n2C)c1	98.2	14.4	78.8	59.1
CC1(C)CC(=NO)CC(C)(C)N1	84.1	0.1	91.8	100.4
Cc1ccc(C2CC(c3cccc(Cl)c3)n3nc(N)nc3N2)cc1 (centres undefined)	79.4	-2.4	100.9	92.0
CCCCn1ccnc1C(=O)c1ccc(S(=O)(=O)N(CCOC)CCOC)cc1	.	8.2	.	.
COc1ccc(N2C(=O)NC3CC2(C)Oc2ccc(Cl)cc23)cc1OC (centres undefined)	26.3*	2.0	95.8	91.4
CCCCCCCCNC(=O)CCNC(=O)c1ccc(C(C)(C)C)cc1	86.3	.	69.2	93.6
Cc1ncsc1CCSc1nc2ccccc2c(=O)n1C	.	11.0	.	.
CCCCNC(=O)CCCn1c(=O)c2ccccc2n(CC(=O)NCCC2=CCCCC2)c1=O	91.5	1.2	97.2	95.8
CCc1nnc(NC(=O)c2ccc(S(=O)(=O)N3CCCc4ccccc43)cc2)o1	19.9*	.	58.2	67.5
CC(C)(C)c1cnnn1-c1ccc(C=O)cc1	97.5	.	96.3	100.5
Cc1ccc(NC(=O)c2cc(-n3cnnc3)ccc2Cl)cc1	97.0	.	94.7	99.7
CCOc1cc(NC(=O)c2ccco2)c(OCC)cc1NC(=O)CCc1ccc(OC)cc1	33.3*	-2.1	65.5	83.6
Cc1cccc(NC(=O)C2CCCN(S(=O)(=O)c3c(C)nn(C)c3C)C2)n1 (centres undefined)	38.5*	10.2	96.3	85.3
Fc1cccc(Nc2ncnc3c2cnn3-c2ccccc2)c1	14.5*	9.8	76.1	85.8
Cc1cc(N)n(-c2ccc3ccccc3c2)n1	64.3	.	71.5	98.6
Cc1cc(CN2CCN(CCC#N)CC2)c(O)c(C2(C)CCCCC2)c1	38.2*	-3.3	95.2	94.9
CNC(=O)c1cc2cc(Cl)cc(OC)c2oc1=O	101.7	-3.7	109.4	98.8
O=C(CSc1nnc(-c2ccccc2)c(-c2ccccc2)n1)NCc1ccco1	20.1*	.	66.5	89.0
CCOC(=O)Cc1cnc(NC(=O)NC(C(=O)OCC)(c2ccccc2)C(F)(F)F)s1 (centres undefined)	91.6	-3.5	95.2	94.0
CC(=O)Nc1ccc(S(=O)(=O)NCc2ccc(C(=O)NC(C)c3ccccc3)cc2)cc1 (centres undefined)	88.6	.	88.7	97.9
Cn1c(=O)c2c(nc(SCC(=O)Nc3ccc(N4CCOCC4)c(Cl)c3)n2C)n(C)c1=O	.	-0.7	.	.
CCOC(=O)C1=C(c2ccccc2)Nc2ncnn2C1c1cc(OC)cc(OC)c1OC (centres undefined)	86.7	-1.7	96.0	95.7
CCOC(=O)C1C(=O)N(C(=O)c2cncc(Br)c2)CC1c1ccccc1 (centres undefined)	101.6	4.6	90.8	99.5
CCOC(=O)COC(=O)c1ccc(Oc2cc(C)nc(SC)n2)cc1	94.7	.	97.3	99.7
CC1=C(C)C(=O)NC(Nc2nc(C)c3cc(C)cc(C)c3n2)N1 (centres undefined)	24.2*	-0.8	23.7*	13.5*
SMILES	H69AR growth 86K	Jurkat tox 60K	HUVEC prolif 384	Fibroblast inh
Cc1ccc2nc(NC3=NCN(Cc4ccc5c(c4)OCO5)CN3)nc(C)c2c1	27.9*	1.8	65.4	41.9*
CCCCSc1ccc(NC(=O)c2cccnc2)cc1	95.6	.	111.8	92.5
O=C(Cn1cnc2sc(-c3ccccc3)cc2c1=O)NCc1ccco1	25.9*	42.5*	54.1	67.8
N=c1c(C(=O)NCc2ccccc2)cc2c(=O)n3ccccc3nc2n1Cc1ccco1	39.0*	.	78.2	80.9
COc1ccc(CN2C(=O)CCC2(C)C(=O)NC2CCCC2)c(OC)c1 (centres undefined)	101.8	2.5	97.3	99.3
CC1CCCC(C)N1C(=O)Cn1cc(/C=C2/C(=O)Nc3ccccc32)c2ccccc21 (centres undefined)	23.3*	.	75.9	82.2
CCN1C(=O)C(NC(C)=O)c2cc(Br)ccc21 (centres undefined)	.	-0.1	.	.
Cc1ccc(S(=O)(=O)N2C(=O)CCC2C(=O)Nn2cnnc2)cc1 (centres undefined)	73.4	.	100.0	102.8
Cn1c(=O)c(=O)n(C)c2cc(S(=O)(=O)N3CCc4ccccc43)ccc21	73.6	-1.6	99.5	83.2
